{
  "source": "paper PMC3447108",
  "about": "(Bioconjugate chemistry, 2012)",
  "key": {"RGC-5 cells [1]": {"test_system": "RGC-5 cells", "test": "NMDA / glutamate excitotoxicity model", "type": "cell-based, mouse", "conditions": "native and SS-differentiated; up to 5 mM, up to 48 hrs; data not shown"}, "RGC-5 cells [2]": {"test_system": "RGC-5 cells", "test": "Induction of apoptosis and probe activation by cytotoxic agents", "type": "cell-based, mouse"}, "RGC-5 cells [3]": {"test_system": "RGC-5 cells", "test": "Staurosporine differentiation and morphology of RGC-5 cells", "type": "cell-based, mouse"}, "RGC-5 cells [4]": {"test_system": "RGC-5 cells", "test": "Non-target activation in healthy cells, LysoTracker co-localization", "type": "cell-based, mouse"}, "RGC-5 cells [5]": {"test_system": "RGC-5 cells", "type": "cell-based, mouse", "conditions": "FITC-annexin V; compared to 3 with Alexa Fluor 647-annexin V; data not shown", "outline": "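RGC-5 cells are grown in phenol-free DMEM with 10% FBS at 37°C and 5% CO2. They are given 5 µM staurosporine in growth medium for 3 h, then co-incubated for 30 min with up to 10 µM quenched test compound plus FITC-annexin V. Propidium iodide (500 nM) is added for 5 min. Cells are rinsed three times in phenol-free medium and imaged by fluorescence microscopy.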"}, "[6]": {"conditions": "in vivo; cited from earlier work"}, "caspase 3": {"biological_target": "T1, caspase 3 (Homo sapiens, UniProt P42574)", "T1 sequence (P42574 29-175 limits assumed)": "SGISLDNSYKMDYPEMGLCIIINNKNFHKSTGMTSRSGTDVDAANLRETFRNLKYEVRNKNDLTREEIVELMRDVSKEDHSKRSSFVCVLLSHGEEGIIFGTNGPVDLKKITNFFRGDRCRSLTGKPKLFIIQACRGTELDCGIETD", "T1 sequence (P42574 176-277 limits assumed)": "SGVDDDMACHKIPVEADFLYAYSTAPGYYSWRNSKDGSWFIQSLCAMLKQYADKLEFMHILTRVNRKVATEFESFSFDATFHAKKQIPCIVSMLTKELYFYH", "test": "Caspase 3 probe cleavage", "type": "biochemical", "conditions": "HEPES buffer pH 7.4, 10 mM DTT, 37°C, 640/680 nm", "outline": "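Human recombinant caspase 3 (E. coli-expressed; 50 U, 1.4 × 10−6 mg) is pre-equilibrated for 10 min at 37°C in the stated buffer with 0.1% CHAPS, 10% glycerol and 1 mM EDTA. Quenched test compound (2 µM solution) is added, and fluorescence is read continuously for 30 min at 37°C. Signals are background-subtracted and normalized to enzyme mass. Initial 0–5 min rates come from linear fits; Km and kcat come from nonlinear regression of cleavage rates.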"}, "[7]": {"test_system": "retinal ganglion cell apoptosis", "conditions": "directly applied into the vitreous humor; models of RGC degeneration; ref [6],[10]; cited from earlier work"}, "[8]": {"conditions": "Figures 5–7, S9, S10 (ionomycin), Figure 6 (SS), doxorubicin data not shown"}},
  "note": "Where two headings read alike, the source gives them in different places.",
  "data": [
    {"compound": "CN[C@H](CC(=O)O)C(=O)O", "note": "[NMDA]", "values": [
      {"measurement": "loss in viability", "setting": "RGC-5 cells [1]", "value": "no loss in viability"}
    ]},
    {"compound": "CN[C@@H]1C[C@H]2O[C@@](C)([C@@H]1OC)n1c3ccccc3c3c4c(c5c6ccccc6n2c5c31)C(=O)NC4", "note": "[SS, staurosporine]", "values": [
      {"measurement": "apoptosis and probe activation upon treatment", "setting": "RGC-5 cells [2]; [8]", "value": "readily observed"},
      {"measurement": "time to differentiation morphology", "setting": "RGC-5 cells [3]; 0.5 µM SS, 37°C, bright field microscopy", "value": "≤ 1", "unit": "hour"},
      {"measurement": "time to completion of morphological changes", "setting": "RGC-5 cells [3]; SS, room temperature", "value": "approximately 2 hours"},
      {"measurement": "toxic concentration (blebbing and disruption of neurite morphology)", "setting": "RGC-5 cells [3]; concentrations exceeding the value", "value": "exceeding 2 µM"}
    ]},
    {"compound": "COc1cccc2c1C(=O)c1c(O)c3c(c(O)c1C2=O)C[C@@](O)(C(=O)CO)C[C@@H]3O[C@H]1C[C@H](N)[C@H](O)[C@H](C)O1", "note": "[doxorubicin]", "values": [
      {"measurement": "apoptosis and probe activation upon treatment", "setting": "RGC-5 cells [2]", "value": "readily observed"}
    ]},
    {"compound": "C[C@H](CCC(=O)O)C[C@H](C)C[C@H](C)C(=O)/C=C(\\O)[C@H](C)C[C@H](C)C/C=C/[C@@H](C)[C@@H](O)[C@@H](C)[C@@H](O)C[C@@H]1CC[C@@](C)([C@H]2CC[C@@](C)([C@@H](C)O)O2)O1", "note": "[ionomycin]", "values": [
      {"measurement": "apoptosis and probe activation upon treatment", "setting": "RGC-5 cells [2]; [8]", "value": "readily observed"}
    ]},
    {"compound": "(kkkrkv) linked to a cleavage sequence consisting of L amino acids (KDEVDAPC) [compound 1]", "values": [
      {"measurement": "probe signal in healthy cells", "setting": "RGC-5 cells [4]; 2 hr exposure, fluorescence microscopy", "value": "no significant probe signal"},
      {"measurement": "Pearson’s coefficient, LysoTracker compartments and activated probe", "setting": "RGC-5 cells [4]; SS-differentiated RGC-5 cells, 3 hrs", "value": 0.612},
      {"measurement": "punctate probe signal in LysoTracker-labeled compartments", "setting": "RGC-5 cells [4]; healthy native and SS-differentiated RGC-5 cells, 3 hrs", "value": "delayed appearance of punctate signal"},
      {"measurement": "Pearson’s coefficient, LysoTracker compartments and activated probe", "setting": "RGC-5 cells [4]; native RGC-5 cells, 3 hrs", "value": 0.566},
      {"measurement": "coincidence of probe activation with annexin V binding", "setting": "RGC-5 cells [5]", "value": "Identical results"},
      {"measurement": "systemic toxicity", "setting": "[6]", "value": "without the systemic toxicity of the HIV-1 Tat sequence"},
      {"measurement": "kcat/Km", "setting": "caspase 3", "value": "435 (FU min^−1 µM^−1)/nM"},
      {"measurement": "detection of RGC apoptosis in vivo", "setting": "[7]", "value": "detect RGC apoptosis in models of RGC degeneration in vivo"}
    ]}
  ]
}
